Assay [1] is described as follows: Displacement of [3H]SCH23390 from D1 like receptor in pig striatal tissue by topcount scintillation counting. The format is tissue-based, Sus scrofa, Striatum. The method, boiled down: (§1)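 Porcine striatal membranes (P2 pellet, washed in 50 mM Tris pH 7.4), 75 µg protein per tube in 50 mM Hepes, 4 mM MgCl2, pH 7.4. Nonspecific binding was defined with 5 µM butaclamol. Incubation was 37 °C for 30 min, then filtration and scintillation counting. Ki was derived by Cheng-Prusoff and D2/D1 Ki compared.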
For orientation: In a radioligand displacement assay an active substance lowers the binding of a labelled ligand.

The nature of assay [2]: Displacement of [3H]spiperone from D2 like receptor in pig striatal tissue by topcount scintillation counting. The format is tissue-based, Sus scrofa, Striatum. The method, boiled down:
as §1

The species entered for another assay is Sus scrofa. As to the kind of experiment: Selectivity ratio of Ki for pig D2-like receptor to Ki for pig D1-like receptor. The method, boiled down:
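Porcine striatal membranes (P2 pellet, washed in 50 mM Tris pH 7.4), 75 µg protein per tube in 50 mM Hepes, 4 mM MgCl2, pH 7.4. D1-like sites were labelled with 1 nM [3H]SCH-23390. D2-like sites were labelled with 0.15 nM [3H]spiperone plus 50 nM ketanserin. Nonspecific binding was defined with 5 µM butaclamol. Incubation was 37 °C for 30 min, then filtration and scintillation counting. Ki was derived by Cheng-Prusoff and D2/D1 Ki compared.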

Assay [3] deals with 5-hydroxytryptamine receptor 7 (Homo sapiens, UniProt P34969). As to the kind of experiment: Binding affinity to 5HT7 receptor.
Assay [4] concerns the target T1, Alpha-1A adrenergic receptor (Homo sapiens, UniProt P35348).
T1 sequence (P35348 whole entry): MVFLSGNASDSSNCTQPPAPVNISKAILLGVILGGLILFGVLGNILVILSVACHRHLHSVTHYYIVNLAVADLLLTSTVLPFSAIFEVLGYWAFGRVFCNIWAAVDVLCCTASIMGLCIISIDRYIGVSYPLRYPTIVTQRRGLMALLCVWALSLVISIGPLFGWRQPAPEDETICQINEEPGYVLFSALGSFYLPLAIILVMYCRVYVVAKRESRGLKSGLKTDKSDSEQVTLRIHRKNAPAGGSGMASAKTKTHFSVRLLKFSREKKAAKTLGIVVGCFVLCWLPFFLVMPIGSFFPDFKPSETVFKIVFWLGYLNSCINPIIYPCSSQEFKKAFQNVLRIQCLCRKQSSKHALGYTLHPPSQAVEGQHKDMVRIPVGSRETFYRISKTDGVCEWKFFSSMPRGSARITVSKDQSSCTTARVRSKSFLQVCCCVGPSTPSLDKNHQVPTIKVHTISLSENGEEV
As to the kind of experiment: Binding affinity to adrenergic alpha1A receptor.

In assay [5] the target is T2, Alpha-2A adrenergic receptor (Homo sapiens, UniProt P08913).
T2 sequence (P08913 whole entry): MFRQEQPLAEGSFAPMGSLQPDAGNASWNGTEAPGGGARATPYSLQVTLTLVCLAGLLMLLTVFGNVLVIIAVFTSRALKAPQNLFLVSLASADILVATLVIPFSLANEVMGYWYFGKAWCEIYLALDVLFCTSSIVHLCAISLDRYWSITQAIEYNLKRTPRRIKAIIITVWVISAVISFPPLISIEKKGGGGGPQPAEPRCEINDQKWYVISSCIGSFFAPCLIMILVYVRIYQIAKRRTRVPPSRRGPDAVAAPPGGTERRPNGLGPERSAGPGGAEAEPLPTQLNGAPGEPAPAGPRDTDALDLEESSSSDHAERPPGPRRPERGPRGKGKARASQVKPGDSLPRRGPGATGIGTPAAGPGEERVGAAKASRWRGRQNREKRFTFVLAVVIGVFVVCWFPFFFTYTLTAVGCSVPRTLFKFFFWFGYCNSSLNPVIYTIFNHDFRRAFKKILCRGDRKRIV
As to the kind of experiment: Binding affinity to adrenergic alpha2A receptor.

For assay [6], the target named is T3, Alpha-2B adrenergic receptor (Homo sapiens, UniProt P18089).
T3 sequence (P18089 whole entry): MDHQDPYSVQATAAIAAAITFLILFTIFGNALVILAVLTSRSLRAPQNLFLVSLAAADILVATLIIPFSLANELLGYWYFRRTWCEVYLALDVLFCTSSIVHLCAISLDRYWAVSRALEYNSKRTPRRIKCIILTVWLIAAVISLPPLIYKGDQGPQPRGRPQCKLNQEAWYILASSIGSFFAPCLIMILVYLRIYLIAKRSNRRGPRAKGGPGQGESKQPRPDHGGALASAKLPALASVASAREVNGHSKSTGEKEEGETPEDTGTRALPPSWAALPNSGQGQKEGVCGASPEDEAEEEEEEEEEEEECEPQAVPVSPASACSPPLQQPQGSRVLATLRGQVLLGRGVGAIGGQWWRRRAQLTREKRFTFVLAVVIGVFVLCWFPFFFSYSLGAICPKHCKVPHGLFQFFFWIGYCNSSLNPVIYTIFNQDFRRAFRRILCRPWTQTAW
Nature of the assay: Binding affinity to adrenergic alpha2B receptor.

The target of assay [7] is T4, Alpha-2C adrenergic receptor (Homo sapiens, UniProt P18825).
T4 sequence (P18825 whole entry): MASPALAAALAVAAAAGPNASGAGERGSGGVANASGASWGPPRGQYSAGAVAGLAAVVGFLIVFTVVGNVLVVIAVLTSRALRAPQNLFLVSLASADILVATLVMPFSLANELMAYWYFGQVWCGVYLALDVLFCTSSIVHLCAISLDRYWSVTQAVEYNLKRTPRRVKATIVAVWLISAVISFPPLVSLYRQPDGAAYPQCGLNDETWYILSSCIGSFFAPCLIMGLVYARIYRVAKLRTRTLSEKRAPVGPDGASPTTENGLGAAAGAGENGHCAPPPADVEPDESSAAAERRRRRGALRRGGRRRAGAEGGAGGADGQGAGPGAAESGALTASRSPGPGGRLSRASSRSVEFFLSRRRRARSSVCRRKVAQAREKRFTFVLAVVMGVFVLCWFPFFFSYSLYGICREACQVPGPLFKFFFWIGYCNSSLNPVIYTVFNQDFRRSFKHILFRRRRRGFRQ
Nature of the assay: Binding affinity to adrenergic Alpha-2C receptor.

Assay [8] deals with Kappa-type opioid receptor (Homo sapiens, UniProt P41145). As to the kind of experiment: Binding affinity to […] opioid receptor.
The target in assay [9] is T5, D(1A) dopamine receptor (Homo sapiens, UniProt P21728). Nature of the assay: Binding affinity to dopamine D1 receptor.
The target in the next assay is D(3) dopamine receptor (Homo sapiens, UniProt P35462). As to the kind of experiment: Binding affinity to dopamine D3 receptor.
The next assay concerns the target T6, D(4) dopamine receptor (Homo sapiens, UniProt P21917).
T6 sequence (P21917 whole entry): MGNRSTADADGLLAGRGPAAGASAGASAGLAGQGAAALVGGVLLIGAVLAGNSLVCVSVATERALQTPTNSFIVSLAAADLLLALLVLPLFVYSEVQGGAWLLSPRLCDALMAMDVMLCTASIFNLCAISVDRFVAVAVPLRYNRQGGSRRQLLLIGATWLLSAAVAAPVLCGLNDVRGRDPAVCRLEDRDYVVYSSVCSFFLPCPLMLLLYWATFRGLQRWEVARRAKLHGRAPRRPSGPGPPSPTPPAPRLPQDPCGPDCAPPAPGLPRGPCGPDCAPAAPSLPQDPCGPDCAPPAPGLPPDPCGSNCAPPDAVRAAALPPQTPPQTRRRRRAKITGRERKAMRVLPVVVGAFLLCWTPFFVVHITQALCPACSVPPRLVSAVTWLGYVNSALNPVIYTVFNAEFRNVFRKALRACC
Nature of the assay: Binding affinity to dopamine D4 receptor.

The target of another assay is D(1B) dopamine receptor (Homo sapiens, UniProt P21918). Nature of the assay: Binding affinity to dopamine D5 receptor.
The target of assay [10] is T5, D(1A) dopamine receptor. As to the kind of experiment: Agonist activity at human D1 receptor assessed as cAMP accumulation. It counts as functional. (Changes in cAMP serve as a functional read-out for many G protein-coupled receptors.)
Assay [11] deals with T7, 5-hydroxytryptamine receptor 3A (Homo sapiens, UniProt P46098).
T7 sequence (P46098 whole entry): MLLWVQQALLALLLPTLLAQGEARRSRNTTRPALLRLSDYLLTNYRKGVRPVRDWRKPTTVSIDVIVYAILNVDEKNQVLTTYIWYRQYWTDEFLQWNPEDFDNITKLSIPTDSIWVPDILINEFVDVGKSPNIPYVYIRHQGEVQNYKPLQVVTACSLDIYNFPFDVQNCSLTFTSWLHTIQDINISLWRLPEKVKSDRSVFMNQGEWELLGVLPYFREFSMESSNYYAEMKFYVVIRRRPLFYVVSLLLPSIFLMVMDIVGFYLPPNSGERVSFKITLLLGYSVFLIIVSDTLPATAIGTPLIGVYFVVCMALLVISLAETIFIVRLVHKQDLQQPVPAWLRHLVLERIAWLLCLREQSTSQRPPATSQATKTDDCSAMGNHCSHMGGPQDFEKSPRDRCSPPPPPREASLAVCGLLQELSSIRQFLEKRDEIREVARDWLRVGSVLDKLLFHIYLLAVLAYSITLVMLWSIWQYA
As to the kind of experiment: Binding affinity to 5HT3 receptor.

T5 sequence (P21728 whole entry): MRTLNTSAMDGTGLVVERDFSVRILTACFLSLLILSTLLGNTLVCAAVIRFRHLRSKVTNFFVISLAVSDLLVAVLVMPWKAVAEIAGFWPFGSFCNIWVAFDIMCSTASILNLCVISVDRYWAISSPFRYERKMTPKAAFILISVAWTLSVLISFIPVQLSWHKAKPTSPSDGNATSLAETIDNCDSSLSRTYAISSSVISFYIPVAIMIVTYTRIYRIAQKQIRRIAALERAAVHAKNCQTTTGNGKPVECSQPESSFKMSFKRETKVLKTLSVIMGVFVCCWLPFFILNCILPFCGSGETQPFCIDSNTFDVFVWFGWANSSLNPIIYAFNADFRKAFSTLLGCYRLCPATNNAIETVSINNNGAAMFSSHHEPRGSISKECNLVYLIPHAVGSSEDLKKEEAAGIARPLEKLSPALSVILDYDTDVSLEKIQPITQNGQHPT
Sequence of Kappa-type opioid receptor (P41145 whole entry): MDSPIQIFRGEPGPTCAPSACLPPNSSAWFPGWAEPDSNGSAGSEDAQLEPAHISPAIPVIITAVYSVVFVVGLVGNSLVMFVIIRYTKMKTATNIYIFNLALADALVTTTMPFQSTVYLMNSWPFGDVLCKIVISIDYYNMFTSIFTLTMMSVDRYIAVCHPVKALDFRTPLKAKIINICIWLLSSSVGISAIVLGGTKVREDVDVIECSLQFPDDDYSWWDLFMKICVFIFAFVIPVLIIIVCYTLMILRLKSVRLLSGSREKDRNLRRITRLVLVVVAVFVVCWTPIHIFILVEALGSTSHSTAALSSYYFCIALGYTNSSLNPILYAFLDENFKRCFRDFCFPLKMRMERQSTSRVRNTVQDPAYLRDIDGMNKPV
Sequence of 5-hydroxytryptamine receptor 7 (P34969 whole entry): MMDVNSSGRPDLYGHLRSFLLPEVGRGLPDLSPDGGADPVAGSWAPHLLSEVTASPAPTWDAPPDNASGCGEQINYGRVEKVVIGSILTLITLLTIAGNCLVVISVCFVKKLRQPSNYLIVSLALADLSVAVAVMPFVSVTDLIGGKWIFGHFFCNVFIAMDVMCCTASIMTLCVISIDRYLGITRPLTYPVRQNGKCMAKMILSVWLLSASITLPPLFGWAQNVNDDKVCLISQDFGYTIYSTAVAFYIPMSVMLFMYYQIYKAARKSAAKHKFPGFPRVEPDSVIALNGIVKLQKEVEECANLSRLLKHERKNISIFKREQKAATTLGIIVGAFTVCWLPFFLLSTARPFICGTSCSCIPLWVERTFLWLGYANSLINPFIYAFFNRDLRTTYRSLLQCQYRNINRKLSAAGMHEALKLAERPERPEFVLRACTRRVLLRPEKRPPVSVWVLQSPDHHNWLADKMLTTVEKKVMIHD
Sequence of D(1B) dopamine receptor (P21918 whole entry): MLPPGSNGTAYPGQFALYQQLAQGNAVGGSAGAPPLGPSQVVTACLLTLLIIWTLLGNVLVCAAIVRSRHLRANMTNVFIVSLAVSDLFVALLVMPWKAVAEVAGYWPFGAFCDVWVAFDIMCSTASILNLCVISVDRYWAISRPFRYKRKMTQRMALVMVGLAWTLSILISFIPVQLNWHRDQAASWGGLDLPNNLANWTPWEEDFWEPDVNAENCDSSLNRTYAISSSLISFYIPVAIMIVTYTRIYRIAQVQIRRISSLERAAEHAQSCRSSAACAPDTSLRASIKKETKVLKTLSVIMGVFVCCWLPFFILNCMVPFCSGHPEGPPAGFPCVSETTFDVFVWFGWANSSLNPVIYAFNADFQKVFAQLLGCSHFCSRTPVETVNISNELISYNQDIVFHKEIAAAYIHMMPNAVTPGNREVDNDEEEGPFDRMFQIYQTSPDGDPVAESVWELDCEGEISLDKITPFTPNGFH
Sequence of D(3) dopamine receptor (P35462 whole entry): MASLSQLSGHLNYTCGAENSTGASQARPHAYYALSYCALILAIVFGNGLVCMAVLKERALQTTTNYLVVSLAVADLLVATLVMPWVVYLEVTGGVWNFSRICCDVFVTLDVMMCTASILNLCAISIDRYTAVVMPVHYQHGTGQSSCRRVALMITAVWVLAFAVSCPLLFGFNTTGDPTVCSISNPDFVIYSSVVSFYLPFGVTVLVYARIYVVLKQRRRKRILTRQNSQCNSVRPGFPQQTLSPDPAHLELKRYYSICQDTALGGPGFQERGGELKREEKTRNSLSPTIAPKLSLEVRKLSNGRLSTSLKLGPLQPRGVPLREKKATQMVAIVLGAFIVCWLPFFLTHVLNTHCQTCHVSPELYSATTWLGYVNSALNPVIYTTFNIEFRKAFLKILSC

For orientation: Ki means a measure of affinity in units of concentration, obtained from inhibition or displacement. Consider `Oc1ccc2c(c1O)CC[C@@H]1CCNC[C@H]21` (relative stereo), for which the values for the Ki in assay [1] and in assay [2] were 6800 nM and 2800 nM, respectively. In addition, the Selectivity Index in the assay listed under Sus scrofa stood at 0.4.

Consider `Oc1ccc2c(c1O)CC[C@@H]1CCNC[C@@H]21` (relative stereo), for which the values for the Ki in [1] and in assay [2] were 850 nM and 670 nM, respectively. Moreover, the Selectivity Index in the assay listed under Sus scrofa was 0.8.

In assay [1], `CN1CCc2cc(Cl)c(O)cc2[C@@H](c2ccccc2)C1` [SCH-23390] came in with a Ki of 0.79 nM.

A word on the EC50: it is the concentration needed to bring the measured effect to its halfway point. As to `Oc1ccc2c(c1O)C[C@@H](c1ccccc1)[C@@H]1CCNC[C@@H]21`, the Ki in assay [3] is 220 nM; in assay [4], 340 nM; in assay [5], 3.5 nM; in [6] it was 6.4 nM; in assay [7], 1.1 nM; in assay [8] it was 820 nM. For the same compound, the inhibition constant (Ki) was determined as 18 nM at D(1A) dopamine receptor [9]; 130 nM at D(3) dopamine receptor; 2650 nM on D(4) dopamine receptor; 2.8 nM at D(1B) dopamine receptor; 6 nM in assay [1]; 440 nM in assay [2]. In assay [11], this compound returned a Ki of 870 nM. Also, the EC50 at D(1A) dopamine receptor [10] turned out to be 0.64 nM.

The record behind these values is ChEMBL document CHEMBL1221364 (Bioorg Med Chem, 2010).
